Measured values from ChEMBL document CHEMBL2424615, “Design, synthesis, and characterization of novel tetrahydropyran-based bacterial topoisomerase inhibitors with potent anti-gram-positive activity” (J Med Chem, 2013).

How the values were obtained:
[1] = target: hERG (KCNH2) (Homo sapiens, UniProt Q12809); assay: Inhibition of human ERG expressed in CHO cells at 10 uM after 3 mins by patch clamp assay relative to control; format: cell-based; conditions: CHO cells that express human ERG
[2] = Volume of distribution at steady state in Wistar rat at 1 mg/kg, iv administered as bolus dose and 10 mg/kg, po; format: ADME, organism-based; conditions: in vivo, read-out: Vdss
Method in brief: (§1)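 Male Wistar rats (n = 3) dosed by iv bolus (0.5 or 1 mg/kg) or orally (1 or 10 mg/kg); iv vehicles included pH 4.5 aqueous solution, 5% DMSO in water, or 10% PG/10% PEG400 in water pH 7; oral as pH 5.6 aqueous suspension or microsuspension in 7.5% modified gelatin. Blood sampled by preimplanted catheter over 24 h; plasma by LC-MS/MS, LOQ 1.5 ng/mL.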

[3] = test system: Escherichia coli; assay: Antibacterial activity against wild type Escherichia coli ATCC 25922 assessed as growth inhibition by broth microdilution method; format: functional
[4] = test system: Staphylococcus aureus; assay: Antibacterial activity against wild type Staphylococcus aureus ATCC 29213 assessed as growth inhibition by broth microdilution method; format: functional
[5] = test system: Streptococcus pneumoniae; assay: Antibacterial activity against wild type Streptococcus pneumoniae ATCC 49619 assessed as growth inhibition by broth microdilution method; format: functional
[6] = Oral bioavailability in Wistar rat at 10 mg/kg; format: ADME, organism-based; conditions: in vivo; method in brief: as §1
[7] = Fraction unbound in Wistar rat plasma at 1 mg/kg, iv administered as bolus dose and 10 mg/kg, po; format: ADME, organism-based
[8] = Intrinsic clearance in mouse liver microsomes at 1 uM; format: ADME, Microsome; conditions: read-out: CLH
[9] = target: Topoisomerase IV (Staphylococcus aureus, UniProt P0C1S7+P0C1U9); assay: Inhibition of wild type Staphylococcus aureus ATCC 29213 topoisomerase-4 subunit 2GrlA/2GrlB assessed as pBR322 relaxation after 1 hr; format: protein-complex assay
[10] = AUC in Wistar rat at 10 mg/kg, po; format: ADME, organism-based; design: dose 10 mg/kg, route oral; conditions: plasma; method in brief: as §1
[11] = target: DNA gyrase (Staphylococcus aureus, UniProt P0A0K8+P20831); assay: Inhibition of wild type Staphylococcus aureus DNA gyrase subunit 2GyrA/2GyrB assessed as pBR322 supercoiling after 1 hr; format: protein-complex assay
[12] = Intrinsic clearance in human liver microsomes at 1 uM; format: ADME, Microsome; conditions: read-out: CLH
[13] = AUC in Wistar rat at 1 mg/kg, iv administered as bolus dose; format: ADME, organism-based; design: dose 1 mg/kg, route intravenous; conditions: plasma; method in brief: as §1
[14] = Clearance in Wistar rat at 1 mg/kg, iv administered as bolus dose; format: ADME, organism-based; design: dose 1 mg/kg, route intravenous; conditions: in vivo; method in brief: as §1
[15] = Inhibition of wild type Escherichia coli ATCC 25922 DNA topoisomerase-4 subunit 2ParC/2ParE assessed as pBR322 relaxation after 1 hr
[16] = Half life in Wistar rat at 1 mg/kg, iv administered as bolus dose and 10 mg/kg, po; format: ADME, organism-based; conditions: in vivo; method in brief: as §1
[17] = test system: Staphylococcus aureus; assay: Antibacterial activity against NXL-101-resistant Staphylococcus aureus A-234 harboring DNA gyrase subunit A D83N mutant assessed as growth inhibition by broth microdilution method; format: functional
[18] = test system: Rattus norvegicus; assay: Unbound clearance in Wistar rat at 1 mg/kg, iv administered as bolus dose and 10 mg/kg, po; format: ADME, organism-based; conditions: in vivo; method in brief: as §1
[19] = Inhibition of wild type Escherichia coli ATCC 25922 DNA gyrase subunit 2GyrA/2GyrB assessed as pBR322 supercoiling after 1 hr
[20] = Intrinsic clearance in rat liver microsomes at 1 uM; format: ADME, Microsome; conditions: read-out: CLH
[21] = test system: Pseudomonas aeruginosa; assay: Antibacterial activity against wild type Pseudomonas aeruginosa ATCC 27853 assessed as growth inhibition by broth microdilution method; format: functional
[22] = test system: Streptococcus pyogenes; assay: Antibacterial activity against Streptococcus pyogenes clinical isolate assessed as growth inhibition by broth microdilution method; format: functional
[23] = Fraction unbound in Wistar rat plasma at 0.5 mg/kg, iv and 1 mg/kg, po; format: ADME, organism-based
[24] = test system: Streptococcus agalactiae; assay: Antibacterial activity against Streptococcus agalactiae clinical isolate assessed as growth inhibition by broth microdilution method; format: functional
[25] = AUC in Wistar rat at 1 mg/kg, po; format: ADME, organism-based; design: dose 1 mg/kg, route oral; conditions: plasma; method in brief: as §1
[26] = AUC in Wistar rat at 0.5 mg/kg, iv; format: ADME, organism-based; design: dose 0.5 mg/kg, route intravenous; conditions: plasma; method in brief: as §1
[27] = test system: Haemophilus influenzae; assay: Antibacterial activity against Haemophilus influenzae clinical isolate assessed as growth inhibition by broth microdilution method; format: functional
[28] = test system: Streptococcus pneumoniae; assay: Antibacterial activity against Streptococcus pneumoniae clinical isolate assessed as growth inhibition by broth microdilution method; format: functional
[29] = test system: Staphylococcus epidermidis; assay: Antibacterial activity against Staphylococcus epidermidis clinical isolate assessed as growth inhibition by broth microdilution method; format: functional
[30] = Oral bioavailability in Wistar rat at 1 mg/kg; format: ADME, organism-based; conditions: in vivo; method in brief: as §1
[31] = Clearance in Wistar rat at 0.5 mg/kg, iv; format: ADME, organism-based; design: dose 0.5 mg/kg, route intravenous; conditions: in vivo; method in brief: as §1
[32] = test system: Rattus norvegicus; assay: Unbound clearance in Wistar rat at 0.5 mg/kg, iv and 1 mg/kg, po; format: ADME, organism-based; conditions: in vivo; method in brief: as §1
[33] = test system: Staphylococcus aureus; assay: Antistaphylococcal activity against Staphylococcus aureus DSM 11823 in neutropenic NMRI mouse thigh infection model assessed as reduction of log10cfu in thigh at 40 mg/kg, sc measured after 6 hrs; format: functional; conditions: route subcutaneous
Method in brief: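 Mice made neutropenic with ip cyclophosphamide, 150 mg/kg on day -4 and 100 mg/kg on day -1. Log-phase S. aureus (A580 0.3-0.9), 0.05 ml inoculum given im into both thighs 2 h before sc dosing in 5% mannitol in water at 10 ml/kg. Thighs homogenized, serially diluted and plated for CFU 6 h post infection.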

[34] = test system: Enterococcus faecium; assay: Antibacterial activity against vancomycin-resistant Enterococcus faecium clinical isolate assessed as growth inhibition by broth microdilution method; format: functional
[35] = Volume of distribution at steady state in Wistar rat at 0.5 mg/kg, iv and 1 mg/kg, po; format: ADME, organism-based; conditions: in vivo, read-out: Vdss; method in brief: as §1
[36] = test system: Moraxella catarrhalis; assay: Antibacterial activity against Moraxella catarrhalis clinical isolate assessed as growth inhibition by broth microdilution method; format: functional
[37] = test system: Staphylococcus aureus; assay: Spontaneous resistance frequency for Staphylococcus aureus ATCC 25923 at 4 times MIC to 16 times MIC after 48 hrs relative to NXL-101; format: functional
Method in brief: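 Incubated 48 h at 37 °C. Frequency calculated as resistant colonies divided by viable bacteria plated, with the viable count taken on drug-free agar.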

[38] = test system: Staphylococcus aureus; assay: Antibacterial activity against fluoroquinolone-resistant Staphylococcus aureus clinical isolate assessed as growth inhibition by broth microdilution method; format: functional
[39] = Half life in Wistar rat at 0.5 mg/kg, iv and 1 mg/kg, po; format: ADME, organism-based; conditions: in vivo; method in brief: as §1
[40] = test system: Staphylococcus aureus; assay: Antistaphylococcal activity against Staphylococcus aureus DSM 11823 assessed as growth inhibition by broth microdilution method; format: functional
[41] = test system: Enterococcus faecalis; assay: Antibacterial activity against Enterococcus faecalis clinical isolate assessed as growth inhibition by broth microdilution method; format: functional
[42] = test system: Staphylococcus aureus; assay: Antibacterial activity against methicillin-resistant Staphylococcus aureus clinical isolate assessed as growth inhibition by broth microdilution method; format: functional

SMILES: COc1cnc2cccc([C@@H](O)[C@H](O)[C@@H]3CC[C@@H](NCc4ccc5c(n4)NC(=O)CS5)CO3)c2n1
- inhibition at 0.05 h, 10 µM [1]: 55%
- Vd [2]: 18 L/kg
- MIC [3]: 2 µg/mL
- MIC [4]: 0.03 µg/mL
- MIC [5]: 0.06 µg/mL
- bioavailability [6]: 26%
- fraction unbound [7]: 0.18
- microsomal CLint at 1 µM [8]: 39 µL/min/mg
- IC50 [9]: 2000 nM
- AUC [10]: 817 ng·h/mL
- IC50 [11]: 30 nM
- microsomal CLint at 1 µM [12]: 45 µL/min/mg
- AUC [13]: 313 ng·h/mL
- clearance [14]: 53 mL/min/kg
- IC50 [15]: 125 nM
- half-life [16]: 5.9 h
- MIC [17]: 0.5 µg/mL
- CL free [18]: 294 mL/min/kg
- IC50 [19]: 500 nM
- microsomal CLint at 1 µM [20]: 92 µL/min/mg
- MIC [21]: > 8 µg/mL

SMILES: COc1ccc2ncc(F)c([C@@H](O)[C@H](O)[C@@H]3CC[C@@H](NCc4cc5c(cn4)OCCS5)CO3)c2n1
- MIC50 [22]: 0.03 µg/mL
- MIC90 [22]: 0.06 µg/mL
- fraction unbound [23]: 0.017
- MIC50 [24]: 0.25 µg/mL
- MIC90 [24]: 0.5 µg/mL
- AUC [25]: 776 ng·h/mL
- AUC [26]: 959 ng·h/mL
- inhibition at 0.05 h, 10 µM [1]: 19%
- MIC50 [27]: 0.5 µg/mL
- MIC90 [27]: 4 µg/mL
- MIC [3]: 8 µg/mL
- MIC [4]: ≤ 0.015 µg/mL
- MIC [5]: ≤ 0.015 µg/mL
- MIC50 [28]: 0.06 µg/mL
- MIC90 [28]: 0.125 µg/mL
- microsomal CLint at 1 µM [8]: 291 µL/min/mg
- MIC50 [29]: 0.06 µg/mL
- MIC90 [29]: 0.25 µg/mL
- IC50 [9]: 8000 nM
- bioavailability [30]: 41%
- clearance [31]: 8.7 mL/min/kg
- CL free [32]: 512 mL/min/kg
- log10cfu [33]: 1
- MIC50 [34]: 0.25 µg/mL
- MIC90 [34]: 1 µg/mL
- Vd [35]: 1 L/kg
- MIC50 [36]: 0.03 µg/mL
- MIC90 [36]: 0.125 µg/mL
- IC50 [11]: 30 nM
- microsomal CLint at 1 µM [12]: 30 µL/min/mg
- fold change (FC) [37]: 10
- MIC50 [38]: ≤ 0.015 µg/mL
- MIC90 [38]: 0.03 µg/mL
- IC50 [15]: 125 nM
- half-life [39]: 3 h
- MIC [17]: 2 µg/mL
- MIC [40]: 0.06 µg/mL
- IC50 [19]: 8000 nM
- microsomal CLint at 1 µM [20]: 344 µL/min/mg
- MIC50 [41]: 0.5 µg/mL
- MIC90 [41]: 0.5 µg/mL
- MIC [21]: > 8 µg/mL
- MIC50 [42]: ≤ 0.015 µg/mL
- MIC90 [42]: 0.03 µg/mL

SMILES: COc1ccc2nccc(CC[C@@H]3CC[C@@H](NCc4ccc5c(n4)NC(=O)CS5)CO3)c2n1
- Vd [2]: 3.2 L/kg
- MIC [3]: 1 µg/mL
- MIC [4]: 0.03 µg/mL
- MIC [5]: 0.06 µg/mL
- bioavailability [6]: 29%
- microsomal CLint at 1 µM [8]: 954 µL/min/mg
- IC50 [9]: 500 nM
- AUC [10]: 1320 ng·h/mL
- IC50 [11]: 30 nM
- microsomal CLint at 1 µM [12]: 347 µL/min/mg
- AUC [13]: 463 ng·h/mL
- clearance [14]: 36 mL/min/kg
- half-life [16]: 1.2 h
- MIC [17]: 1 µg/mL
- IC50 [19]: 120 nM
- microsomal CLint at 1 µM [20]: > 1250 µL/min/mg
- MIC [21]: > 8 µg/mL
